Experimental data taken from ChEMBL document CHEMBL1165950, “Design and synthesis of new potent anticancer pyrazoles with high FLT3 kinase inhibitory selectivity” (Bioorg Med Chem, 2010).

How the values were obtained:
Format in all cases: functional
[1] = test system: SW-620; test: Cytotoxicity against human SW620 cells assessed as cell growth at 100 nM after 48 hrs by sulforhodamine B assay; conditions: SW-620, 48 h, read-out: Activity
[2] = test system: SF-539; test: Cytotoxicity against human SF539 cells assessed as cell growth at 1 uM after 48 hrs by sulforhodamine B assay; conditions: SF-539, 48 h, read-out: Activity
[3] = test system: MDA-MB-468; test: Cytotoxicity against human MDA-MB-468 cells assessed as cell growth at 0.01 uM after 48 hrs by sulforhodamine B assay; conditions: MDA-MB-468, 48 h, read-out: Activity
[4] = test system: MDA-MB-231; test: Cytotoxicity against human MDA-MB-231 cells assessed as cell growth at 0.01 uM after 48 hrs by sulforhodamine B assay; conditions: MDA-MB-231, 48 h, read-out: Activity
[5] = test system: K562; test: Cytotoxicity against human K562 cells assessed as cell growth at 0.01 uM after 48 hrs by sulforhodamine B assay; conditions: K562, 48 h, read-out: Activity
[6] = test system: TK-10; test: Cytotoxicity against human TK10 cells assessed as cell growth at 0.001 uM after 48 hrs by sulforhodamine B assay; conditions: TK-10, 48 h, read-out: Activity
[7] = test system: HOP-62; test: Cytotoxicity against human HOP62 cells assessed as cell growth at 0.001 uM after 48 hrs by sulforhodamine B assay; conditions: HOP-62, 48 h, read-out: Activity
[8] = test system: HOP-62; test: Cytotoxicity against human HOP62 cells assessed as cell growth at 10 uM after 48 hrs by sulforhodamine B assay; conditions: HOP-62, 48 h, read-out: Activity
[9] = test system: MOLT-4; test: Cytotoxicity against human MOLT4 cells assessed as cell growth at 10 uM; conditions: read-out: Activity
Summary of the method: (§1)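 NCI-60 screen: cells grown in RPMI 1640 with 5% FBS and 2 mM L-glutamine, plated at 5000–40,000 cells/well according to doubling time, and preincubated 24 h at 37 °C, 5% CO2. The single 10 µM dose (DMSO stock) was added, then incubated 48 h. Cells were TCA-fixed and stained with 0.4% SRB, read at 515 nm, and growth % calculated against time-zero and control plates.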

[10] = test system: HOP-92; test: Cytotoxicity against human HOP92 cells assessed as cell growth at 1 uM after 48 hrs by sulforhodamine B assay; conditions: HOP-92, 48 h, read-out: Activity
[11] = test system: UACC-62; test: Cytotoxicity against human UACC62 cells assessed as cell growth at 0.01 uM after 48 hrs by sulforhodamine B assay; conditions: UACC-62, 48 h, read-out: Activity
[12] = test system: RXF 393; test: Cytotoxicity against human RXF393 cells assessed as cell growth at 10 uM; conditions: read-out: Activity; summary of the method: as §1
[13] = test system: IGROV-1; test: Cytotoxicity against human IGROV1 cells assessed as cell growth at 100 nM after 48 hrs by sulforhodamine B assay; conditions: IGROV-1, 48 h, read-out: Activity
[14] = test system: SW-620; test: Cytotoxicity against human SW620 cells assessed as cell growth at 0.01 uM after 48 hrs by sulforhodamine B assay; conditions: SW-620, 48 h, read-out: Activity
[15] = Growth inhibition of human Hs 578T cells after 48 hrs by sulforhodamine B assay; conditions: for CC50: read-out: LC50 (the source's name)
Summary of the method: (§2)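 NCI 60-cell screen, five-dose mode. Cells grown in RPMI 1640 with 5% FBS and 2 mM L-glutamine and plated at 5000-40,000 cells/well according to doubling time. After 24 h preincubation, a Tz plate was TCA-fixed. Five concentrations (10-fold or 1/2 log dilutions) were applied for 48 h at 37 °C. SRB staining read at 515 nm. IC50 taken from [(Ti-Tz)/(C-Tz)]×100 = 50.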

[16] = test system: IGROV-1; test: Cytotoxicity against human IGROV1 cells assessed as cell growth at 0.01 uM after 48 hrs by sulforhodamine B assay; conditions: IGROV-1, 48 h, read-out: Activity
[17] = test system: EKVX; test: Cytotoxicity against human EKVX cells assessed as cell growth at 10 uM; conditions: read-out: Activity
Summary of the method: (§3)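 Single-dose NCI-60 screen at 10 µM. Cells were grown in RPMI 1640 with 5% FBS and 2 mM L-glutamine, then treated for 48 h at 37 °C. Protein was measured by SRB staining with absorbance at 515 nm. Percentage growth was recorded, and inhibition percentage was calculated as 100 minus growth percentage.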

[18] = test system: HL-60(TB); test: Cytotoxicity against human HL-60(TB) cells assessed as cell growth at 10 uM after 48 hrs by sulforhodamine B assay; conditions: HL-60, 48 h, read-out: Activity
Summary of the method: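 NCI 60-cell panel. Cells are grown in RPMI 1640 with 5% FBS and 2 mM L-glutamine, seeded at 5000–40,000 cells/well according to doubling time, and preincubated 24 h. Time-zero plates are TCA-fixed. Compound from DMSO stock is given at five 10-fold or 1/2-log concentrations for 48 h at 37 °C, 5% CO2. Suspension cells are fixed with 80% TCA (final 16%) and SRB-stained, with absorbance at 515 nm. Percent growth is derived from Tz, control and test readings.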

[19] = test system: MOLT-4; test: Growth inhibition of human MOLT4 cells after 48 hrs by sulforhodamine B assay; conditions: MOLT-4, 48 h; summary of the method: as §2
[20] = test system: UACC-62; test: Cytotoxicity against human UACC62 cells assessed as cell growth at 10 uM after 48 hrs by sulforhodamine B assay; conditions: UACC-62, 48 h, read-out: Activity
[21] = test system: LOX IMVI; test: Cytotoxicity against human LOXIMVI cells assessed as cell growth at 0.01 uM after 48 hrs by sulforhodamine B assay; conditions: read-out: Activity
[22] = test system: CAKI-1; test: Cytotoxicity against human Caki1 cells assessed as cell growth at 10 uM after 48 hrs by sulforhodamine B assay; conditions: CAKI-1, 48 h, read-out: Activity
[23] = test system: CAKI-1; test: Cytotoxicity against human Caki1 cells assessed as cell growth at 0.01 uM after 48 hrs by sulforhodamine B assay; conditions: CAKI-1, 48 h, read-out: Activity
[24] = test system: OVCAR-8; test: Cytotoxicity against human OVCAR8 cells assessed as cell growth at 10 uM after 48 hrs by sulforhodamine B assay; conditions: OVCAR-8, 48 h, read-out: Activity
[25] = test system: NCI-H522; test: Cytotoxicity against human NCI-H522 cells assessed as cell growth at 100 nM after 48 hrs by sulforhodamine B assay; conditions: NCI-H522, 48 h, read-out: Activity
[26] = test system: NCI-H226; test: Cytotoxicity against human NCI-H226 cells assessed as cell growth at 0.001 uM after 48 hrs by sulforhodamine B assay; conditions: NCI-H226, 48 h, read-out: Activity
[27] = test system: Malme-3M; test: Cytotoxicity against human MALME-3M cells assessed as cell growth at 1 uM after 48 hrs by sulforhodamine B assay; conditions: read-out: Activity
[28] = test system: HT-29; test: Cytotoxicity against human HT-29 cells assessed as cell growth at 10 uM after 48 hrs by sulforhodamine B assay; conditions: HT-29, 48 h, read-out: Activity
[29] = test system: COLO 205; test: Cytotoxicity against human COLO205 cells assessed as cell growth at 10 uM; conditions: read-out: Activity; summary of the method: as §3
[30] = test system: OVCAR-8; test: Cytotoxicity against human OVCAR8 cells assessed as cell growth at 100 nM after 48 hrs by sulforhodamine B assay; conditions: OVCAR-8, 48 h, read-out: Activity
[31] = test system: MOLT-4; test: Cytotoxicity against human MOLT4 cells assessed as cell growth at 10 uM after 48 hrs by sulforhodamine B assay; conditions: MOLT-4, 48 h, read-out: Activity

Row | SMILES | growth at 0.1 µM [1] [%] | growth at 1 µM [2] [%] | growth at 0.01 µM [3] [%] | growth at 0.01 µM [4] [%] | growth at 0.01 µM [5] [%] | growth at 0.001 µM [6] [%] | growth at 0.001 µM [7] [%] | growth at 10 µM [8] [%] | growth at 10 µM [9] [%] | growth at 1 µM [10] [%] | growth at 0.01 µM [11] [%] | growth at 10 µM [12] [%] | growth at 0.1 µM [13] [%] | growth at 0.01 µM [14] [%] | GI50 [15] [µM] | TGI [15] [µM] | CC50 [15] [µM] | growth at 0.01 µM [16] [%] | growth at 10 µM [17] [%] | growth at 10 µM [18] [%] | other results
1 | COc1cc(C)cc(-c2c(-c3ccnc(-c4ccc(N(C)C)cc4)c3)cnn2CC#N)c1 | 12 | 1 | -10 | 88 | 34 | 99 | 99 | 32 | 9.77 | -20 | 38 | 23.3 | 2 | 69 | 0.166 | > 100 | > 100 | -3 | 45.8 | -20 | GI50 [19]: 0.271 µM; LC50 [19]: > 100 µM; growth at 10 µM [20]: 16%; growth at 0.01 µM [21]: 39%; growth at 10 µM [22]: -25%; growth at 0.01 µM [23]: -6%; growth at 10 µM [24]: 8%; growth at 0.1 µM [25]: -47%; growth at 0.001 µM [26]: 95%; growth at 1 µM [27]: 40%; growth at 10 µM [28]: -48%; growth at 10 µM [29]: -71.1%; growth at 0.1 µM [30]: 11%; growth at 10 µM [31]: 1%
2 | COc1cc(C)cc(-c2nn(CC#N)cc2-c2ccc(-c3cccc(C(C)=O)c3)nc2)c1 | 56 | -39 | 82 | 96 | 80 | 99 | 84 | -12 | 28.1 | -4 | 90 | -51 | 88 | 91 | 1.28 | 3.87 | 31.2 | 92 | 51.6 | -8 | GI50 [19]: 3.35 µM; LC50 [19]: > 100 µM; TGI [19]: > 100 µM; growth at 10 µM [20]: 25%; growth at 0.01 µM [21]: 96%; growth at 10 µM [22]: -18%; growth at 0.01 µM [23]: 96%; growth at 10 µM [24]: -11%; growth at 0.1 µM [25]: 68%; growth at 0.001 µM [26]: 95%; growth at 1 µM [27]: 38%; growth at 10 µM [28]: -11%; growth at 10 µM [29]: -44.6%; growth at 0.1 µM [30]: 86%; growth at 10 µM [31]: 14%
3 | COc1cc(C)cc(-c2c(-c3ccnc(-c4ccc(C(C)=O)cc4)c3)cnn2CC#N)c1 | 71 | -45 | 84 | 95 | 80 | 103 | 94 | 11 | 58 | -9 | 88 | 54.8 | 83 | 88 | 1.68 | 5.68 | > 100 | 94 | 98.6 | -3 | GI50 [19]: 2.63 µM; LC50 [19]: > 100 µM; TGI [19]: > 100 µM; growth at 10 µM [20]: 35%; growth at 0.01 µM [21]: 105%; growth at 10 µM [22]: 25%; growth at 0.01 µM [23]: 97%; growth at 10 µM [24]: 10%; growth at 0.1 µM [25]: 76%; growth at 0.001 µM [26]: 100%; growth at 1 µM [27]: 36%; growth at 10 µM [28]: 6%; growth at 10 µM [29]: 42.6%; growth at 0.1 µM [30]: 85%; growth at 10 µM [31]: 14%
4 | Cc1cc(O)cc(-c2nn(CC#N)cc2-c2ccnc(-c3ccc(N(C)C)cc3)c2)c1 | 83 | -34 | 91 | 98 | 101 | 105 | 92 | -22 | 28.1 | 25 | 96 | 64.7 | 87 | 90 | 2.13 | 7 | > 100 | 94 | 71.6 | -16 | GI50 [19]: 3.17 µM; LC50 [19]: > 100 µM; TGI [19]: 46 µM; growth at 10 µM [20]: -80%; growth at 0.01 µM [21]: 104%; growth at 10 µM [22]: -31%; growth at 0.01 µM [23]: 102%; growth at 10 µM [24]: -5%; growth at 0.1 µM [25]: 75%; growth at 0.001 µM [26]: 100%; growth at 1 µM [27]: 27%; growth at 10 µM [28]: -52%; growth at 10 µM [29]: 38.9%; growth at 0.1 µM [30]: 89%; growth at 10 µM [31]: -6%
5 | COc1cc(C)cc(-c2nn(CC#N)cc2-c2ccnc(-c3ccc(N(C)C)cc3)c2)c1 | 14 | -35 | 74 | 94 | 61 | 109 | 108 | -13 | 16 | 9 | 86 | -17.1 | 16 | 90 | 0.264 | 0.695 | > 100 | 101 | 41 | -27 | GI50 [19]: 0.626 µM; LC50 [19]: > 100 µM; TGI [19]: > 100 µM; growth at 10 µM [20]: -8%; growth at 0.01 µM [21]: 105%; growth at 10 µM [22]: -11%; growth at 0.01 µM [23]: 92%; growth at 10 µM [24]: -8%; growth at 0.1 µM [25]: -39%; growth at 0.001 µM [26]: 103%; growth at 1 µM [27]: 61%; growth at 10 µM [28]: -66%; growth at 10 µM [29]: -73.2%; growth at 0.1 µM [30]: 32%; growth at 10 µM [31]: 1%
